# Measured values collected from several papers.
# Each line is one published result; the experiments were not run side by side.
# Cell line: PC-3
# Read-out: cell growth or viability
Structure (SMILES),test,conditions,IC50
Cc1cc(C)cc(COc2cc3c(cc2OCc2cc(C)cc(C)c2)[C@H]2C[C@](O)(Cc4cn(Cc5cccnc5)nn4)C[C@H](C)N2CC3)c1,MTT,,638 nM
COc1cc2ncnc(Nc3ccc(F)c(Cl)c3)c2cc1NC(=O)N/N=C/c1cccn1CCN1CCCCC1,MTT,72 h,2240 nM
CCn1cnc2ccc(/C=C/C(=O)NO)cc2c1=O,SRB,48 h,7040 nM
COc1c(C)cnc(COc2ccc(NC(=O)Nc3cccc(C(F)(F)F)c3)cc2)c1C,MTT,72 h,> 100000 nM
C=CS(=O)(=O)Nc1ccc(CCn2cc(C[C@@]3(O)C[C@@H]4c5cc(OCc6cc(C)cc(C)c6)c(OCc6cc(C)cc(C)c6)cc5CCN4[C@@H](C)C3)nn2)cc1,MTT,,1730 nM
O=C(N/N=C/c1cccn1CCN1CCOCC1)Nc1cc2c(Nc3ccc(F)c(Cl)c3)ncnc2cc1O[C@H]1CCOC1,MTT,72 h,4270 nM
COc1cc(Nc2nccc(-c3cnn4nc(OC)ccc34)n2)cc(C(F)(F)F)c1,ATP luminescence,,370 nM
Cc1cc(C)cc(COc2cc3c(cc2OCc2cc(C)cc(C)c2)[C@H]2C[C@](O)(Cc4cn(Cc5cc(C(F)(F)F)cc(C(F)(F)F)c5)nn4)C[C@H](C)N2CC3)c1,MTT,,406 nM
COc1cc2ncnc(Nc3ccc(F)c(Cl)c3)c2cc1NC(=O)N/N=C/c1cccn1CCCN1CCCC1,MTT,72 h,1560 nM
Cc1c(OCC(F)(F)F)ccnc1COc1ccc(NC(=O)Nc2ccc(Cl)cc2)cc1,MTT,72 h,> 100000 nM
O=C(N/N=C/CN1CCCC1)Nc1cc2c(Nc3ccc(F)c(Cl)c3)ncnc2cc1O[C@H]1CCOC1,MTT,72 h,3890 nM
COC1=CC(=O)N(C(=O)[C@@H](CCC(Cl)(Cl)Cl)NC(=O)C(C)(C)C)[C@@H]1CCC(Cl)Cl,resazurin,72 h,28000 nM
COc1cccc2c1C(=O)c1c(O)c3c(c(O)c1C2=O)C[C@@](O)(C(=O)CO)C[C@@H]3O[C@H]1C[C@H](N)[C@H](O)[C@H](C)O1,MTT,48 h,0.629 µg/mL
COCCCOc1ccnc(COc2ccc(NC(=O)Nc3ccc(OC)cc3)cc2)c1C,MTT,72 h,47200 nM
CN1CCN(CCn2cccc2/C=N/NC(=O)Nc2cc3c(Nc4ccc(F)c(Cl)c4)ncnc3cc2O[C@H]2CCOC2)CC1,MTT,72 h,1890 nM
COc1c(C)cnc(COc2ccc(NC(=O)Nc3ccc(Cl)c(C(F)(F)F)c3)cc2)c1C,MTT,72 h,> 100000 nM
COc1cc2ncnc(Nc3ccc(F)c(Cl)c3)c2cc1NC(=O)N/N=C/c1cccn1CCN1CCOCC1,MTT,72 h,820 nM
Cc1cc(C)cc(COc2cc3c(cc2OCc2cc(C)cc(C)c2)[C@H]2C[C@](O)(Cc4cn(CC56CC7CC(CC(C7)C5)C6)nn4)C[C@H](C)N2CC3)c1,MTT,,143 nM
COc1cc(Nc2nc(CN)cc3c(-c4ccccc4)n[nH]c23)cc(OC)c1OC,MTS,48 h,3500 nM
CC(C)C(=O)Nc1ccc([N+](=O)[O-])c(C(F)(F)F)c1,CCK-8,48 h,> 50000 nM
